This note sets out measurements from ChEMBL document CHEMBL2417528, “Synthesis and anticancer activity evaluation of a series of [1,2,4]triazolo[1,5-a]pyridinylpyridines in vitro and in vivo” (Eur J Med Chem, 2013).

For data set [1], the system named is CCRF S-180. The experiment in a line: Antitumor activity against mouse S180 cells xenografted in mouse assessed as inhibition of tumor growth at 1 mg/kg, po qd for 10 days relative to control. The format is functional. As to conditions: CCRF S-180, 240 h. The essentials:
(§1)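 Mice bearing sarcoma S-180 randomized into three groups of 6. Compound in DMSO/PEG400/5% glucose (10:60:30) given orally once daily for 10 days at 1 or 5 mg/kg. The solvent group received the same volume of vehicle. Mice sacrificed on Day 11, tumors weighed, and tumor-weight inhibitory ratio calculated versus the solvent group.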

The subject of data set [2] is Mus musculus. The experiment in a line: Toxicity in mouse S180 cells xenografted mouse assessed as change on body weight at 1 mg/kg, po qd for 10 days. In kind it is organism-based, CCRF S-180. Further details: dose 1 mg/kg, route oral. As to conditions: in vivo, 240 h. Summed up:
(§2)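 S-180 tumor-bearing mice (6 per group) dosed orally once daily for 10 days at 1 or 5 mg/kg in DMSO/PEG400/5% glucose (10:60:30), with a vehicle solvent group. Body weights recorded daily. Animals sacrificed on Day 11.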

Data set [3] has as its system Mus musculus. The experiment in a line: Toxicity in mouse S180 cells xenografted mouse assessed as mortality at 20 mg/kg, po. Also noted: dose 20 mg/kg, route oral. To be noted: in vivo. In kind it is organism-based, CCRF S-180.
Data set [4] relates to HCT-116. Put plainly: Antiproliferative activity against human HCT116 cells after 48 hrs by MTT assay. The format is functional, cell-based. As to conditions: HCT-116, 48 h. The essentials: (§3)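 Cells seeded at 3000–5000 per well in DMEM with 10% FBS and preincubated 24 h at 37 °C. Cell numbers were titrated so controls stay in exponential growth, then 48 h drug exposure. MTT added for 4 h, formazan pelleted by centrifugation and dissolved in DMSO, OD read at 490 nm. IC50 calculated from inhibition ratios, mean of three separate experiments in triplicate.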
Background: Formazan colour is commonly taken as a measure of viable cells.

A further data set deals with MCF7. Put plainly: Antiproliferative activity against human MCF7 cells after 48 hrs by MTT assay. To be noted: MCF7, 48 h. The format is functional, cell-based. The essentials: as §3
Data set [5] concerns Mus musculus. Put plainly: Toxicity in mouse S180 cells xenografted mouse assessed as change on body weight at 5 mg/kg, po qd for 10 days. The format is organism-based, CCRF S-180. Also noted: dose 5 mg/kg, route oral. To be noted: in vivo, 240 h. The essentials:
as §2

Data set [6] in a line: Antiproliferative activity against human U87MG cells after 48 hrs by MTT assay. As to conditions: U-87 MG. The format is functional, cell-based, U-87MG ATCC. Summed up:
as §3

For data set [7], the system named is CCRF S-180. The experiment in a line: Antitumor activity against mouse S180 cells xenografted in mouse assessed as inhibition of tumor growth at 5 mg/kg, po qd for 10 days relative to control. In kind it is functional. As to conditions: CCRF S-180, 240 h. Summed up:
as §1

The subject of data set [8] is HCT-116. The experiment in a line: Inhibition of PI3K in human HCT116 cells assessed as reduction of AKT phosphorylation at Ser473 at 10 uM after 1 hr by Western blot analysis. In kind it is cell-based. The essentials:
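HCT-116 cells seeded at 1 × 10⁶ per well in DMEM with 10% FBS and grown 16 h at 37 °C. Treated 1 h at 37 °C at […] or with DMSO. Cells washed in ice-cold PBS, lysed, and clarified at 12,000 rpm for 20 min at 4 °C. Protein quantified by BCA, run on SDS-PAGE, transferred to nitrocellulose, and probed for AKT and p-Ser473 AKT.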

SMILES strings stand for the structures. pIC50: −log10 of the molar value. The source made the active and inactive calls. No cut-off for these calls is given here.

By inhibition in vivo is commonly meant the percentage by which the read-out fell short of the control. As a reminder, the pIC50 is −log10 of the IC50, conventionally taken in molar units. `COc1ncc(-c2ccc3nc(NC(C)=O)nn3c2)cc1NS(=O)(=O)c1ccc(F)cc1`: the inhibition in vivo at 1 mg/kg in the data set on CCRF S-180 [1] was 20%. The values for the Activity entry with Mus musculus [2], with Mus musculus [3] and with Mus musculus [5] were “Non-toxic”, “Non-toxic” and < 90%, respectively. Also, the pIC50 in the data set on HCT-116 [4] was 6.07; in the data set on MCF7, 6.08; in data set [6], 5.74. Also, the inhibition in vivo at 5 mg/kg in the data set with CCRF S-180 [7] was 75.8%. For the same molecule, the inhibition entry in the data set with HCT-116 [8] was “Active”.

For `COc1ncc(-c2ccc3nc(NCC(=O)O)nn3c2)cc1NS(=O)(=O)c1ccc(F)cc1`, the pIC50 is 5.06 in the data set with HCT-116 [4], 4.90 with MCF7 and 5.01 in [6].

For `COc1ncc(-c2ccc3nc(N)nn3c2)cc1NS(=O)(=O)c1ccc(C)cc1`, the pIC50 with HCT-116 [4] was 5.47; in the data set with MCF7, 5.81; in data set [6], 5.60.

`COc1ncc(-c2ccc3nc(NC(C)=O)nn3c2)cc1NS(=O)(=O)c1ccc(C)cc1`: the pIC50 is 6.22 in the data set with HCT-116 [4], 6.09 in the data set with MCF7 and 5.80 in data set [6].

Consider `CNC(=O)CNc1nc2ccc(-c3cnc(OC)c(NS(=O)(=O)c4ccc(F)cc4)c3)cn2n1`, for which the values for the pIC50 (with HCT-116 [4]; with MCF7; in data set [6]) were 5.31, 5.60 and 5.14, respectively.

Take `CCOC(=O)CNc1nc2ccc(-c3cnc(OC)c(NS(=O)(=O)c4ccc(F)cc4)c3)cn2n1`: the pIC50 with HCT-116 [4] was 5.36; in the data set with MCF7 it was 5.36; in data set [6], 5.10.

As for `COc1ncc(-c2ccc3nc(NC(C)=O)nn3c2)cc1NS(=O)(=O)c1ccc(F)cc1F`, the values for the pIC50 (in the data set on HCT-116 [4]; with MCF7; in data set [6]) were 6.13, 6.06 and 5.70, respectively.

On to `COCCNc1nc2ccc(-c3cnc(OC)c(NS(=O)(=O)c4ccc(F)cc4)c3)cn2n1`, for which the pIC50 is 5.34 in the data set with HCT-116 [4], 5.62 with MCF7 and 5.19 in [6].

As to `COc1ncc(-c2ccn3nc(N)nc3c2)cc1NS(=O)(=O)c1ccc(F)cc1`, in the data set on Mus musculus [3], the Activity entry was “Toxic”. In addition, the values for the pIC50 (with HCT-116 [4]; with MCF7; in [6]) were 6.09, 6.04 and 5.75, respectively. Further, in the data set on HCT-116 [8], the inhibition entry was “Active”.

Take `Cn1c(=O)n(-c2ccc(C(C)(C)C#N)cc2)c2c3cc(-c4cnc5ccccc5c4)ccc3ncc21` [DACTOLISIB]: the pIC50 in the data set on HCT-116 [4] is 5.94; with MCF7 it was 6.14; in data set [6], 5.88.

Regarding `CCOCCNc1nc2ccc(-c3cnc(OC)c(NS(=O)(=O)c4ccc(F)cc4)c3)cn2n1`, the figures for the pIC50 (in the data set on HCT-116 [4]; with MCF7; in [6]) were 5.03, 5.87 and 5.09, respectively.

With `COc1ncc(-c2ccn3nc(NC(C)=O)nc3c2)cc1NS(=O)(=O)c1ccc(Cl)cc1`, the pIC50 in the data set on HCT-116 [4] was 5.88; in the data set on MCF7 it was 5.91; in data set [6], 5.67.

Consider `COc1ncc(-c2ccc3nc(N)nn3c2)cc1NS(=O)(=O)c1ccc(Cl)cc1`, for which the pIC50 in the data set on HCT-116 [4] was 5.60; in the data set with MCF7, 5.74; in [6] it was 5.51.

In the case of `COc1ncc(-c2ccc3nc(NC(C)=O)nn3c2)cc1NS(=O)(=O)c1ccc(Cl)cc1`, the pIC50 in the data set on HCT-116 [4] is 6.13; in the data set on MCF7, 5.70; in [6] it was 5.68.

With `O=C(Nc1nc2ccc(-c3cnc(Cl)c(NS(=O)(=O)c4ccc(F)cc4)c3)cn2n1)C1CC1`, the pIC50 was 5.00 in the data set with HCT-116 [4], < 4.22 in the data set on MCF7 and 4.96 in data set [6].

As to `COc1ncc(-c2ccn3nc(NC(C)=O)nc3c2)cc1NS(=O)(=O)c1ccc(F)cc1`, the values for the pIC50 (with HCT-116 [4]; with MCF7; in [6]) were 5.88, 5.76 and 5.62, respectively.

As for `COc1ncc(-c2ccc3nc(NCC(N)=O)nn3c2)cc1NS(=O)(=O)c1ccc(F)cc1`, the values for the pIC50 (in the data set on HCT-116 [4]; in the data set with MCF7; in data set [6]) were 5.21, 5.08 and 5.24, respectively.

`COc1ncc(-c2ccc3nc(N)nn3c2)cc1NS(=O)(=O)c1ccc(F)cc1`: the pIC50 was 5.53 with HCT-116 [4], 5.71 with MCF7 and 5.40 in data set [6].

As to `CC(=O)Nc1nc2ccc(-c3cnc(Cl)c(NS(=O)(=O)c4ccc(F)cc4)c3)cn2n1`, the results for the pIC50 (with HCT-116 [4]; in the data set with MCF7; in [6]) were 5.03, 4.70 and 5.16, respectively.

With `COc1ncc(-c2ccc3nc(NC(C)=O)nn3c2)cc1NS(=O)(=O)C1CC1`, the values for the pIC50 (with HCT-116 [4]; with MCF7; in [6]) were 5.65, 5.79 and 5.43, respectively.

As for `COc1ncc(-c2ccn3nc(NC(C)=O)nc3c2)cc1NS(=O)(=O)c1ccc(C)cc1`, the pIC50 was 5.86 in the data set with HCT-116 [4], 5.87 in the data set with MCF7 and 5.69 in data set [6].

For `CC(=O)Nc1nc2ccc(-c3cnc(Cl)c(NS(=O)(=O)c4ccc(F)cc4)c3)cc2s1`, in the data set with MCF7, the pIC50 is 6.64. For the same molecule, the inhibition entry with HCT-116 [8] was “Active”.

On to `CC(=O)Nc1nc2ccc(-c3cnc(Cl)c(NS(=O)(=O)c4ccc(C)cc4)c3)cn2n1`, for which the values for the pIC50 (with HCT-116 [4]; with MCF7; in [6]) were 5.58, 5.49 and 5.42, respectively.

For `COc1ncc(-c2ccc3nc(NC(=O)C4CC4)nn3c2)cc1NS(=O)(=O)c1ccc(F)cc1`, the pIC50 in the data set with HCT-116 [4] is 5.76; in the data set with MCF7, 5.59; in data set [6] it was 5.31.
